# In the library only some 2.3% were active in any assay of this set; here they are far more common.
# T cell HTS: modulators of CD8 T cell-vesicle binding, primary screen, mouse 2C CD8+ T cells, flow cytometry; 2C CD8+ T cell-vesicle binding; stronger effect = lower value; response (vesicle binding), % at 7 µM; 330,000 tested, 0.068% active; AID 2052, 2009;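 active = response, share of CD8 T cells binding vesicles, and their 90th percentile fluorescence all below set limits, cut at about 80% in these data, passing the limit was not always enough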;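 also: values below 100% mean blocked vesicle binding to the CD8+ T cells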
#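 Material: murine 2C transgenic CD8+ T lymphocytes / Also added: QL9-peptide-loaded Drosophila micro-vesicles bearing Ld, ICAM-1 and B7-1 / Schedule: binding step 1.5 h, 37 °C, antibody labelling 20 min, ice / Signal: flow cytometry, PE anti-B7-1 (FL2) versus Alexa647 anti-CD8 (FL8), PFA-fixed / Evaluation: percent CD8+ FL2 mean versus row control / Benchmarks: naked versus QL9-loaded vesicles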
# p-CIP stab down: p/CIP-EGFP fusion destabilizers, primary screen, fluorescence, F442A cells | 16 h | decrease of EGFP signal, % at 10 µM | 290,000 tested, 0.01% active;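 active = EGFP signal decrease of at least 30% at 10 µM or well 3 SD below plate mean, unless failing retest; inactive = the rest, including hits failing retest or dose response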
# Target sequence (Q05BA5 1-1403): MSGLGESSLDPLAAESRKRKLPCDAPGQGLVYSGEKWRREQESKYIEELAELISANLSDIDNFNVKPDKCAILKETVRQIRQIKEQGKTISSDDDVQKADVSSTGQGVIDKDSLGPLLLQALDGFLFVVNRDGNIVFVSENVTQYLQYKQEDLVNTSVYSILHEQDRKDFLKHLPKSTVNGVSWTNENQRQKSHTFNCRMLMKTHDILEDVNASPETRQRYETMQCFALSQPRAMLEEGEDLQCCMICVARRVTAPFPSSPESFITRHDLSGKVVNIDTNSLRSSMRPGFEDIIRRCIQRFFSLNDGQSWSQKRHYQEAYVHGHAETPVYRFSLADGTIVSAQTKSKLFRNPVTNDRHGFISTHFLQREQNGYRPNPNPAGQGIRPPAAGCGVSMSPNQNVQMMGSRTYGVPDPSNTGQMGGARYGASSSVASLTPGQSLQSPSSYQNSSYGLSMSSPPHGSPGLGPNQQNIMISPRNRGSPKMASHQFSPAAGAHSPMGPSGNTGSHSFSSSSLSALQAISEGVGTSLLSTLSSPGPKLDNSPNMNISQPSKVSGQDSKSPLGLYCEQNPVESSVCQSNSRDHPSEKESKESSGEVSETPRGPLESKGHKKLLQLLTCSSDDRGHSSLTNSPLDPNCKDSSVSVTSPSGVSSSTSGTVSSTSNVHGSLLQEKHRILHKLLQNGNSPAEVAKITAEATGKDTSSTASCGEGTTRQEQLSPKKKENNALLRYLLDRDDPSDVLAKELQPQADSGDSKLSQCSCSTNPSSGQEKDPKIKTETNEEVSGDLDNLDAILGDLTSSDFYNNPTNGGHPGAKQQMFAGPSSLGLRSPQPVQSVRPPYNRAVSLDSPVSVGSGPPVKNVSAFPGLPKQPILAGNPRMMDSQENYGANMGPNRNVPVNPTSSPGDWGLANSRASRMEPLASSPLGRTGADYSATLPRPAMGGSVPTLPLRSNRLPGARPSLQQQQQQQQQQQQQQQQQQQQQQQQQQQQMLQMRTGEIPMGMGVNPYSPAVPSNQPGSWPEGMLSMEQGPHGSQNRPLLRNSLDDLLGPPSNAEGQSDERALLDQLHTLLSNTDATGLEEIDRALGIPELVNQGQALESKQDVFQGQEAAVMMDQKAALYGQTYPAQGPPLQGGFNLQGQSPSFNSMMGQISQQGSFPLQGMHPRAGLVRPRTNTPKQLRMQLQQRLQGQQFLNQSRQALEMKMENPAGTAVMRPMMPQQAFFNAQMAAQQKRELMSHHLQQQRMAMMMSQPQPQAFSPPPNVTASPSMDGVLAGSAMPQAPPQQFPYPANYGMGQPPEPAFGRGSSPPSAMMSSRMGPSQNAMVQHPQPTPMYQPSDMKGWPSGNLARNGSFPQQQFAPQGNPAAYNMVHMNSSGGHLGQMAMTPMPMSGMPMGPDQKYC
# CHT inh: inhibitors of human choline transporter CHT. High affinity choline transporter 1 (Homo sapiens), Q9GZV3. CHT-expressing cells, membrane potential dye, choline response; stronger effect = lower value. B-score at 10 µM. 310,000 tested, 0.86% active;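 active = B-score over 3 SD under the library average, and starting fluorescence ratio not unusually high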;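 also: choline stimulus applied at its EC90 after an EC20 pre-addition; B-score computed on integrated fluorescence ratio after choline addition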
# DSG3 Ab inh: inhibitors of pemphigus antibody binding to DSG3, primary screen, biochemical, bead-based, flow cytometry, scFv-GFP | DSG3-coupled beads, scFv-anti-DSG3-GFP binding; stronger effect = lower value | binding (percent of control), % at 10 µM | 310,000 tested, 0.48% active | Desmoglein-3 (Homo sapiens), P32926;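 active = binding more than 3 SD below its plate's average and above zero; inconclusive = below that plate limit but binding exactly zero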;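 also: hits lower antibody fragment binding to DSG3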
# GPR7 antagonist: GPR7 receptor antagonists, primary screen, cell-based, fluorescence, single concentration. GPR7-expressing cells, fluorescence antagonist assay. inhibition, % at 4.4 µM. 290,000 tested, 1.1% active; in the data active = inhibition above about 16%, passing the limit was not always enough;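 also: cells stimulated with the agonist NPW; 0% = agonist with vehicle and 100% = vehicle without agonist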
# CHT allo act: CHT positive allosteric modulators, primary screen, cell-based, membrane potential dye, choline EC20; High affinity choline transporter 1 (Homo sapiens), Q9GZV3; AID 488977, 2010; B-score at 10 µM; 310,000 tested, 0.49% active; CHT-expressing cells; stronger effect = higher value; LV-AA mutant CHT in HEK293 cells;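 active = initial fluorescence not abnormally high and integrated response B-score, plate-corrected, over 3 SD above library mean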
# CHT block conf: CHT inhibitors, confirmation, cell-based, membrane potential dye, duplicate; shares compounds with CHT inh; CHT-expressing cells, choline membrane potential dye; LV-to-AA substituted CHT, HEK293 cells; CHT activity remaining % of control (stronger effect = lower value), % at 10 µM; 2,400 tested, 70% active;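 active = choline transporter activity left, mean of duplicates at 10 µM, below buffer-only control mean minus 3 SD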;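 also: depolarization triggered by choline at its EC90 following an EC20 pre-addition; 0% = hemicholinium-3 full block and 100% = buffer-only control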
# HEK293 MPD ctr: membrane potential effects in parental HEK293, counter-screen for CHT inhibitor project, cell-based, membrane potential dye | 2,400 tested, 4% active | membrane potential ratio readout (active if shifted either direction beyond buffer ±3SD; no single direction) at 10 µM | AID 493222, 2011 | choline response; active = decrease or increase beyond buffer ±3SD | shares compounds with CHT inh;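 also: parental cells lack the transporter so any hit is non-specific; ratio is peak minus trough fluorescence over baseline after EC90 choline challenge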
# An asterisk follows results filed as active; i = inactive; ? = inconclusive; . = no result shown.
SMILES,T cell HTS,p-CIP stab down,CHT inh,DSG3 Ab inh,GPR7 antagonist,CHT allo act,CHT block conf,HEK293 MPD ctr
COc1cccc(C(=O)OC(C)CN2CCCC2)c1 (centres undefined),543,11,i,97,0,i,.,.
O=C(O)c1ccc(NC2=C/C(=N/S(=O)(=O)c3ccccc3)c3ccccc3C2=O)cc1,.,46,.,104,-24,.,.,.
Cc1cccc(N2CCN(Cc3cc(=O)n4ccsc4n3)CC2)c1C,210,0,i,110,-10,i,.,.
CCCn1c(SCC(=O)c2cc(C)n(-c3ccc4c(c3)OCO4)c2C)n[nH]c1=O,268,-3,-5.5*,89,-14,i,i,i
CCOC(=O)C1(Cc2ccccc2C)CCCN(C(=O)c2cc(C3CC3)[nH]n2)C1 (centres undefined),236,-14,-6.3*,108,-14,i,i,i
CCCn1c2ccccc2c2cnn(CC(=O)NCCCN3CCCC(C)C3)c(=O)c21 (centres undefined),293,3,-6.6*,97,-4,i,26%*,i
COc1cccc(/C=C/C(=O)N2CCN(S(=O)(=O)c3ccccc3)CC2)c1,.,.,.,107,.,.,.,.
CCOc1ccccc1/C=C/C(=O)NCC(=O)N1CCC(N(C)C2CCCCC2C)CC1 (centres undefined),104,-14,-5.5*,97,-11,i,11%*,i
O=C(COc1ccccc1Br)c1ccc(O)cc1O,397,-9,-5.7*,103,-5,i,54%*,i
COCCN(CC(=O)Nc1cccc(C)c1C)C(=O)/C=C/c1ccc2c(c1)OCCO2,.,.,.,105,.,.,.,.
Nn1c(Cc2ccccc2F)nnc1SCC(=O)Nc1cccc(S(=O)(=O)NC2=NCCCCC2)c1,110,-17,-6.1*,105,-11,i,i,i
Cc1cc(NS(C)(=O)=O)c(=O)n(Cc2cccc(C(F)(F)F)c2)c1,.,.,.,100,.,.,.,.
C[C@H]1CN([C@@H](C)CO)S(=O)(=O)c2ccc(Br)cc2O[C@@H]1CN(C)C(=O)Cc1cccnc1,.,.,.,109,.,.,.,.
O=C(NC1CCCCC1)C(c1ccc2ncccc2c1)N(Cc1ccc2c(c1)OCO2)C(=O)c1ccc2c(c1)OCCO2 (centres undefined),136,0,-14*,90,-6,i,30%*,i
COc1ccc([C@H]2C[C@H](O)[C@@H](n3cc(-c4ccc(F)cc4)nn3)CN2C(=O)c2cccs2)cc1,.,.,.,97,.,.,.,.
O=C(c1cccc(-c2nnc(-c3ccccc3)o2)c1)N1CCCCC1,184,-3,-6.3*,106,15,i,i,i
O=C(CSc1nc2ccccc2s1)c1ccc(O)cc1O,158,-4,i,103,-8,i,.,.
O=C(COC(=O)c1ccco1)NC(c1ccccc1)c1ccccc1,436,0,-14*,104,-14,i,i,i
O=C(OCc1ccccc1)N1CCC2CC1c1ccc(N3CCNCC3)cc12 (centres undefined),.,.,.,98,.,.,.,.
COCCNC(=O)c1cc(-c2ccccc2OC)on1,179,-19,-7.4*,99,-3,i,i,i
N#Cc1c(C(F)(F)F)cc(-c2cccc(Cl)c2)[nH]c1=O,526,-12,-5.2*,.,-8,i,i,i
